# Laboratory results: ChEMBL document CHEMBL4689842, “EUbOPEN Chemogenomics Library wave 1” (2021)
# System: Fibroblast
# Assay: Multiplex assay against human fibroblast
# Type: toxicity, cell-based
# Outline: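 Phenotypes for tubulin, mitochondrial mass and membrane permeability are expressed as per cents of healthy-nucleus cells. Cells were stained live at seeding with Hoechst33342, BioTracker Green Microtubule Cytoskeleton Dye, MitoTracker Red and Annexin V Alexa Fluor 680, then imaged after compound addition on a CQ1 microscope at 37°C and 5% CO2. Machine-learning gating in CellPathfinder separated Hoechst high-intensity objects from normal cells, divided normal cells by nuclear state (healthy, pyknosed, fragmented) and divided pyknosed cells into mitotic or apoptotic.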
# [1] = 12 h, 1 µM, compound concentration 1 uM, replicate 1
# [2] = 12 h, 1 µM, compound concentration 1 uM, replicate 2
# [3] = 12 h, 10 µM, compound concentration 10 uM, replicate 1
# [4] = 12 h, 10 µM, compound concentration 10 uM, replicate 2
# [5] = 24 h, 1 µM, compound concentration 1 uM, replicate 1
# [6] = 24 h, 1 µM, compound concentration 1 uM, replicate 2
# [7] = 24 h, 10 µM, compound concentration 10 uM, replicate 1
# [8] = 24 h, 10 µM, compound concentration 10 uM, replicate 2
smiles,measurement,setting,value
CCn1cc(-c2ccnc3[nH]c(-c4cccc(CN(C)C)c4)cc23)c(-c2ccc(NC(=O)N(C)C)cc2)n1 [GSK-1070916],Population Apoptotic (%),[1],80%
same,Population Fragmented Nuclei (%),[1],33%
same,Population Healthy Nuclei (%),[1],51%
same,Population Hoechst High Intensity Objects (%),[1],13%
same,Population Membrane Permeable-Phenotype (%),[1],4%
same,Population Mitochondria Different-Phenotype (%),[1],0%
same,Population Mitotic Cells (%),[1],19%
same,Population Normal (%),[1],86%
same,Population Pyknosed Nuclei (%),[1],14%
same,Population Tubulin-Different-Phenotype (%),[1],5%
same,Total Cell Count,[1],205
same,Population Apoptotic (%),[2],25%
same,Population Fragmented Nuclei (%),[2],56%
same,Population Healthy Nuclei (%),[2],34%
same,Population Hoechst High Intensity Objects (%),[2],46%
same,Population Membrane Permeable-Phenotype (%),[2],26%
same,Population Mitochondria Different-Phenotype (%),[2],6%
same,Population Mitotic Cells (%),[2],75%
same,Population Normal (%),[2],53%
same,Population Pyknosed Nuclei (%),[2],9%
same,Population Tubulin-Different-Phenotype (%),[2],13%
same,Total Cell Count,[2],83
same,Population Apoptotic (%),[3],60%
same,Population Fragmented Nuclei (%),[3],23%
same,Population Healthy Nuclei (%),[3],56%
same,Population Hoechst High Intensity Objects (%),[3],44%
same,Population Membrane Permeable-Phenotype (%),[3],5%
same,Population Mitochondria Different-Phenotype (%),[3],2%
same,Population Mitotic Cells (%),[3],39%
same,Population Normal (%),[3],55%
same,Population Pyknosed Nuclei (%),[3],19%
same,Population Tubulin-Different-Phenotype (%),[3],27%
same,Total Cell Count,[3],473
same,Population Apoptotic (%),[4],33%
same,Population Fragmented Nuclei (%),[4],54%
same,Population Healthy Nuclei (%),[4],35%
same,Population Hoechst High Intensity Objects (%),[4],49%
same,Population Membrane Permeable-Phenotype (%),[4],4%
same,Population Mitochondria Different-Phenotype (%),[4],13%
same,Population Mitotic Cells (%),[4],66%
same,Population Normal (%),[4],50%
same,Population Pyknosed Nuclei (%),[4],9%
same,Population Tubulin-Different-Phenotype (%),[4],52%
same,Total Cell Count,[4],127
same,Population Apoptotic (%),[5],70%
same,Population Fragmented Nuclei (%),[5],32%
same,Population Healthy Nuclei (%),[5],56%
same,Population Hoechst High Intensity Objects (%),[5],19%
same,Population Membrane Permeable-Phenotype (%),[5],3%
same,Population Mitochondria Different-Phenotype (%),[5],1%
same,Population Mitotic Cells (%),[5],30%
same,Population Normal (%),[5],80%
same,Population Tubulin-Different-Phenotype (%),[5],5%
same,Total Cell Count,[5],222
same,Population Apoptotic (%),[6],66%
same,Population Fragmented Nuclei (%),[6],62%
same,Population Healthy Nuclei (%),[6],26%
same,Population Hoechst High Intensity Objects (%),[6],23%
same,Population Membrane Permeable-Phenotype (%),[6],21%
same,Population Mitochondria Different-Phenotype (%),[6],14%
same,Population Mitotic Cells (%),[6],33%
same,Population Normal (%),[6],76%
same,Population Pyknosed Nuclei (%),[6],11%
same,Population Tubulin-Different-Phenotype (%),[6],21%
same,Total Cell Count,[6],69
same,Population Apoptotic (%),[7],49%
same,Population Fragmented Nuclei (%),[7],24%
same,Population Healthy Nuclei (%),[7],51%
same,Population Hoechst High Intensity Objects (%),[7],50%
same,Population Membrane Permeable-Phenotype (%),[7],0%
same,Population Mitochondria Different-Phenotype (%),[7],10%
same,Population Mitotic Cells (%),[7],50%
same,Population Normal (%),[7],50%
same,Population Pyknosed Nuclei (%),[7],24%
same,Population Tubulin-Different-Phenotype (%),[7],31%
same,Total Cell Count,[7],430
same,Population Apoptotic (%),[8],20%
same,Population Fragmented Nuclei (%),[8],45%
same,Population Healthy Nuclei (%),[8],40%
same,Population Hoechst High Intensity Objects (%),[8],44%
same,Population Membrane Permeable-Phenotype (%),[8],3%
same,Population Mitochondria Different-Phenotype (%),[8],20%
same,Population Mitotic Cells (%),[8],80%
same,Population Normal (%),[8],55%
same,Population Pyknosed Nuclei (%),[8],14%
same,Population Tubulin-Different-Phenotype (%),[8],51%
same,Total Cell Count,[8],129
CCN1CCN(c2ccc(Nc3cc(N(C)C(=O)Nc4c(Cl)c(OC)cc(OC)c4Cl)ncn3)cc2)CC1 [INFIGRATINIB],Population Apoptotic (%),[1],55%
same,Population Fragmented Nuclei (%),[1],28%
same,Population Healthy Nuclei (%),[1],43%
same,Population Hoechst High Intensity Objects (%),[1],24%
same,Population Membrane Permeable-Phenotype (%),[1],2%
same,Population Mitochondria Different-Phenotype (%),[1],12%
same,Population Mitotic Cells (%),[1],44%
same,Population Normal (%),[1],75%
same,Population Pyknosed Nuclei (%),[1],27%
same,Population Tubulin-Different-Phenotype (%),[1],23%
same,Total Cell Count,[1],322
same,Population Apoptotic (%),[2],77%
same,Population Fragmented Nuclei (%),[2],63%
same,Population Healthy Nuclei (%),[2],20%
same,Population Hoechst High Intensity Objects (%),[2],38%
same,Population Membrane Permeable-Phenotype (%),[2],18%
same,Population Mitochondria Different-Phenotype (%),[2],27%
same,Population Mitotic Cells (%),[2],22%
same,Population Normal (%),[2],61%
same,Population Pyknosed Nuclei (%),[2],16%
same,Population Tubulin-Different-Phenotype (%),[2],45%
same,Total Cell Count,[2],89
same,Population Apoptotic (%),[3],61%
same,Population Fragmented Nuclei (%),[3],31%
same,Population Healthy Nuclei (%),[3],55%
same,Population Hoechst High Intensity Objects (%),[3],13%
same,Population Membrane Permeable-Phenotype (%),[3],5%
same,Population Mitotic Cells (%),[3],38%
same,Population Normal (%),[3],86%
same,Population Tubulin-Different-Phenotype (%),[3],3%
same,Total Cell Count,[3],195
same,Population Apoptotic (%),[4],75%
same,Population Fragmented Nuclei (%),[4],60%
same,Population Healthy Nuclei (%),[4],26%
same,Population Hoechst High Intensity Objects (%),[4],34%
same,Population Membrane Permeable-Phenotype (%),[4],17%
same,Population Mitochondria Different-Phenotype (%),[4],5%
same,Population Mitotic Cells (%),[4],25%
same,Population Normal (%),[4],65%
same,Population Pyknosed Nuclei (%),[4],12%
same,Population Tubulin-Different-Phenotype (%),[4],11%
same,Total Cell Count,[4],98
same,Population Apoptotic (%),[5],60%
same,Population Fragmented Nuclei (%),[5],15%
same,Population Healthy Nuclei (%),[5],44%
same,Population Hoechst High Intensity Objects (%),[5],36%
same,Population Membrane Permeable-Phenotype (%),[5],4%
same,Population Mitochondria Different-Phenotype (%),[5],29%
same,Population Mitotic Cells (%),[5],40%
same,Population Normal (%),[5],63%
same,Population Pyknosed Nuclei (%),[5],39%
same,Population Tubulin-Different-Phenotype (%),[5],40%
same,Total Cell Count,[5],259
same,Population Apoptotic (%),[6],66%
same,Population Fragmented Nuclei (%),[6],60%
same,Population Healthy Nuclei (%),[6],27%
same,Population Hoechst High Intensity Objects (%),[6],46%
same,Population Membrane Permeable-Phenotype (%),[6],0%
same,Population Mitochondria Different-Phenotype (%),[6],23%
same,Population Mitotic Cells (%),[6],33%
same,Population Normal (%),[6],53%
same,Population Pyknosed Nuclei (%),[6],12%
same,Population Tubulin-Different-Phenotype (%),[6],38%
same,Total Cell Count,[6],90
same,Population Apoptotic (%),[7],68%
same,Population Fragmented Nuclei (%),[7],26%
same,Population Healthy Nuclei (%),[7],61%
same,Population Hoechst High Intensity Objects (%),[7],15%
same,Population Mitochondria Different-Phenotype (%),[7],3%
same,Population Mitotic Cells (%),[7],31%
same,Population Normal (%),[7],84%
same,Population Pyknosed Nuclei (%),[7],11%
same,Population Tubulin-Different-Phenotype (%),[7],3%
same,Total Cell Count,[7],191
same,Population Apoptotic (%),[8],100%
same,Population Fragmented Nuclei (%),[8],56%
same,Population Healthy Nuclei (%),[8],32%
same,Population Hoechst High Intensity Objects (%),[8],34%
same,Population Membrane Permeable-Phenotype (%),[8],9%
same,Population Mitochondria Different-Phenotype (%),[8],9%
same,Population Mitotic Cells (%),[8],0%
same,Population Normal (%),[8],65%
same,Population Pyknosed Nuclei (%),[8],10%
same,Population Tubulin-Different-Phenotype (%),[8],9%
same,Total Cell Count,[8],99
